Among the data in PubChem BioAssay AID588761 (Johns Hopkins Ion Channel Center, 2011) are outcome values, retold here.

Calls of active or inactive are those of the source.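 How the source made its calls: active means peak block of the KCNQ2 potassium channel above 30% at any tested dose, with a fitted dose response curve; inactive means no channel block at any dose, or no curve.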

The target in this test is Potassium voltage-gated channel subfamily KQT member 2 (Rattus norvegicus) (UniProt O88943). The test can be described thus: rat KCNQ2 channel inhibition, SAR follow-up, selectivity assay for KCNK9 inhibitor project, cell-based, FluxOR thallium flux, CRC (AID 588761). Conditions: KCNQ2-expressing cells; series mostly up to 30 µM. Summed up: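 Material: CHO cells expressing rat KCNQ2 potassium channel / Dosing: compound concentration-response series / Times: dye 90 min RT, compound 20 min RT / Technique: FluxOR thallium-flux fluorescence, kinetic imaging / Benchmarks: XE-991 control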
Sequence of Potassium voltage-gated channel subfamily KQT member 2 (Rattus norvegicus) (O88943 whole entry, looked up): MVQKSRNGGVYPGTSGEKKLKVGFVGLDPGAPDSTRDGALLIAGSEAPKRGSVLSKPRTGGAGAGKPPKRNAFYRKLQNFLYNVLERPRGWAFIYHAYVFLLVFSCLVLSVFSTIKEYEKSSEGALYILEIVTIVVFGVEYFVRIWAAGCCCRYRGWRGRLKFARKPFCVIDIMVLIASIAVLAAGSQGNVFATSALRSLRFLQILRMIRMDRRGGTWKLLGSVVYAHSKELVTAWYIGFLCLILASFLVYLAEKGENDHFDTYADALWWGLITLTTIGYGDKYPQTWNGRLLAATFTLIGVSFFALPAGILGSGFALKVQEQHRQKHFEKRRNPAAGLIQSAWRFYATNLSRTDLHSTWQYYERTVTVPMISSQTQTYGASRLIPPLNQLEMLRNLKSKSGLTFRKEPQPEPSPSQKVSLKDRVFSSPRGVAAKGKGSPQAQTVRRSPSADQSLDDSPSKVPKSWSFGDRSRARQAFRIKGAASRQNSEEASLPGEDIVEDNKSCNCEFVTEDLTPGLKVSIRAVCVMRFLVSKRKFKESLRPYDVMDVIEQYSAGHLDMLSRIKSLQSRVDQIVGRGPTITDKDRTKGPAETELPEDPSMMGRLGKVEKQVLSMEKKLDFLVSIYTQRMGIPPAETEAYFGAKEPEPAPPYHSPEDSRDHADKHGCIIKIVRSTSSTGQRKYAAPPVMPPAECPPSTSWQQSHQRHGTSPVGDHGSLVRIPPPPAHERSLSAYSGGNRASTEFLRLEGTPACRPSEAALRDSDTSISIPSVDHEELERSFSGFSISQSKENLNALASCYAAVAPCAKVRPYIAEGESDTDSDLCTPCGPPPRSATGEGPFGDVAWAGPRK
For `Cc1cccc(NC(=O)c2cccc(NC(=O)c3ccccc3)c2)c1`, the outcome was inactive.

`Cc1cccc(C(=O)Nc2cccc(C(=O)Nc3ccccc3)c2)c1`: the outcome was inactive.

Turning to `Cc1cccc(NC(=O)c2ccccc2NC(=O)c2ccccc2)c1`, the molecule was classed as inactive.

On to `Cc1cccc(C(=O)Nc2ccc(C(=O)Nc3ccccc3)cc2)c1`, for which the result was inactive.

Regarding `Cc1cccc(C(=O)Nc2ccccc2C(=O)Nc2ccccc2)c1`, the outcome was inactive.
